Sampled rows, rich in hits. Any-hit rate of the full collection: about 5.1%.
M1 antag = antagonists of rat M1 muscarinic receptor; CHO-M1 cells, Fluo-4 calcium, ACh EC80 antagonist mode; hits give low values; AID 628; P08482; actives 3.4% (n = 64,000); B-score at 10 µM;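 active = calcium fluorescence response, raw or row-and-column corrected B-score, differing from the plate sample mean either way at a set confidence level, mostly lower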
Target sequence (P08482 whole entry, looked up): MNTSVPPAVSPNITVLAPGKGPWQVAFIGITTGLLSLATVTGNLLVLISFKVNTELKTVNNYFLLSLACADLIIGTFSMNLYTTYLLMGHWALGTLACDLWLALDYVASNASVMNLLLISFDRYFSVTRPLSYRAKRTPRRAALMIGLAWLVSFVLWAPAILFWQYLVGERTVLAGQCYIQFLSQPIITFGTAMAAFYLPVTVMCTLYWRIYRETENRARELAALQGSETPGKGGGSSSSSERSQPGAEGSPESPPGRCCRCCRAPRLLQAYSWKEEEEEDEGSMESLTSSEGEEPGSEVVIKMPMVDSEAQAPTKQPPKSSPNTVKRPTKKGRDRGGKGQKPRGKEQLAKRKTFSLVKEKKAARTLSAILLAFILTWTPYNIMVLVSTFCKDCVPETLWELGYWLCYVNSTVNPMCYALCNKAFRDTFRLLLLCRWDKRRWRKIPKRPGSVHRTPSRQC
Ecoli WT expand = growth inhibitors of E. coli BW25113 wild type | OD600 absorbance | growth inhibition, % at 100 µM | actives 0.15% (n = 98,000) | AID 710;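 active = growth inhibition above about 50% at one test dose, limit read from the data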;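 note: growth measured after 20 h incubation at 37 °C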
M1 agonist = agonists of M1 muscarinic receptor; CHO-M1 cells, Fluo-4 calcium fluorescence, agonist mode; hits give high values; AID 626; B-score at 10 µM; actives 3% (n = 64,000);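 active = fluorescence rise, raw or as B-score row- and column-corrected plate score, outside the 99.7% band of its plate's samples, either direction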
Hsp90 inh = displaces geldanamycin probe from tumor Hsp90 | P07900 | NCI-N417 lysate Hsp90, Cy3B-geldanamycin FP displacement | inhibition, % at 30 µM | actives 0.35% (n = 64,000);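 active = inhibition above 50%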
tolC growth inh = E. coli tolC mutant growth inhibition; E. coli BW25113 tolC mutant growth, OD615; growth inhibition, % at 10 µM (by protocol); actives 2.2% (n = 65,000);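 active = growth inhibition at or above a cutoff equal to the mean over every tested compound plus 3 SD, cut at about 60% in these data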;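 note: growth measured after 20 h incubation at 37 °C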
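Doses: one dose of 10 µM final / Material: E. coli BW25113 ΔtolC::kan, tolC deletion mutant strain / Buffer or medium: LB with kanamycin 50 µg/mL / Evaluation: percent growth inhibition / Detection: optical density read at 615 nm / Incubation: 37 °C, 20 h exposure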
BAP1 block = blocks human BAP1 ubiquitin-AMC hydrolysis. Q92560. recombinant BAP1, Ub-AMC hydrolysis fluorescence kinetic; hits give low values. calls only at 20 µM. actives 0.48% (n = 72,000). AID 436;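 active = activity remaining at or below 50% of control, provided the compound also passes the data quality filters; inactive = the rest, including low values that fail the filters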
Numbers stand for hits; – = inactive; · = not tested or not shown.

SMILES	M1 antag	Ecoli WT expand	M1 agonist	Hsp90 inh	tolC growth inh	BAP1 block
CC1CCC(C(C)C)C(OC(=O)COC(=O)c2ccc(=O)[nH]c2)C1 (stereo not given)	–	–	–	–	63	–
CCOC(=O)c1ccc(NS(=O)(=O)c2ccc(SC)cc2)cc1	–	–	–	–	70	–
COc1ccc(OCC(=O)N(c2ccccc2)C(C)C)cc1	·	·	·	·	·	–
Nc1nc2ccc(Cc3ccc4nc(N)sc4c3)cc2s1	·	·	·	·	·	–
Cc1ccc(S(=O)(=O)CCC(=O)N2CCc3ccccc32)cc1	·	–	·	·	·	·
O=C1CC(=O)NC(SCc2ccccc2)=N1	·	·	·	·	·	–
CCCCCOC(=O)c1[nH]c2c(c1C)C(=O)C(C(=O)OC)C(C)C2 (stereo not given)	–	–	–	–	75	–
CCCCCc1c(C)nc(Nc2ccccc2)[nH]c1=O	–	–	–	–	75	–
Cc1cc(C)c(C#N)c(N2CCCC2)n1	·	–	·	–	–	–
COc1cc(C)nc(N2CCCC(C(=O)NC3CCC(C)CC3)C2)n1 (stereo not given)	-16	·	–	–	–	–
Cc1nn(C(=O)c2ccc([N+](=O)[O-])cc2)c(C)c1Sc1ccccc1	·	·	·	·	·	–
O=C(O)CCCCN1Cc2ccccc2C1	·	·	·	·	·	–
CC(C)(C)c1ccc(CSc2nnc(-c3ccccn3)n2Cc2ccco2)cc1	·	–	·	·	·	·
CCSc1oc(-c2ccccc2)nc1S(=O)(=O)c1ccccc1	–	–	–	–	69	·
Oc1ccc(C=Nc2ccc3ncccc3c2)c(O)c1	–	–	–	76.0	–	·
Cc1cccc(NC(=O)c2cc3c(ccc4ccccc43)oc2=O)n1	·	·	·	·	·	–
COc1ccccc1NC(=O)c1ccc2c(c1)C(=O)N(c1ccc(Br)cc1)C2=O	·	·	·	·	·	–
O=C(CC1CCCCC1)c1c(O)c2ccccc2oc1=O	–	–	–	–	100	–
Cc1ccc(C(=O)Nc2cccc(C(=O)NCc3ccccc3)c2)o1	–	–	3.1	–	–	–
CCOC(=O)C1(N(CC)CC)Sc2cc(C)ccc2NC1=O (stereo not given)	–	–	–	–	72	–
COc1ccc(OC)c(S(=O)(=O)Nc2cnc3ccccc3c2)c1	–	–	–	–	–	–
CCCCOc1cccc(C(=O)Nc2ccc(Cl)cn2)c1	·	·	·	·	·	–
Cc1ccc(CNc2ccc3c(c2)OCO3)cc1	–	–	–	–	–	–
Cc1ccc(Nc2nc(C)c(CCC(C)C)c(=O)[nH]2)cc1	–	–	–	–	–	–
O=C(Nc1ccc(Cl)c(Cl)c1)N1CCSC1c1ccco1 (stereo not given)	–	–	–	–	100	–
SMILES	M1 antag	Ecoli WT expand	M1 agonist	Hsp90 inh	tolC growth inh	BAP1 block
CN1C(=O)CSc2ccc(NC(=O)N3CCN(c4ccccn4)CC3)cc21	–	·	–	–	–	–
CC(C(=O)c1ccc(-c2ccccc2)cc1)[n+]1ccc2ccccc2c1 (stereo not given)	·	·	·	·	·	–
CCc1cc2c(N3CCN(c4ccccc4)CC3)ncnc2s1	–	–	–	–	93	–
Nc1nc(CN2CCCCC2)cs1	–	–	–	–	–	–
CCCCC(=O)Nc1c(-c2ccccc2)nc2cc(C)ccn12	·	·	·	·	·	–
CC(C)(C)c1cc(NS(=O)(=O)c2ccc3c(c2)OCCO3)on1	–	–	–	–	–	–
O=C(CCc1nc2ccccc2[nH]1)Nc1ccccc1	–	–	–	–	–	–
CC1(C)CC(=O)c2c(nc3ccccc3c2N)C1	–	–	–	–	–	·
O=C(Nc1nc(-c2ccccn2)cs1)C1COc2ccccc2O1 (stereo not given)	–	–	–	–	100.0	–
O=C(CCn1c(=O)oc2ccccc21)N1CCN(C(c2ccccc2)c2ccccc2)CC1	–	–	–	–	63.7	–
C=CCn1c(NC(=O)c2ccccc2)c(C#N)c2nc3ccccc3nc21	–	·	21	63	89	–
O=C(c1cc(-c2ccccc2)on1)N1CCN(Cc2ccc3c(c2)OCO3)CC1	–	–	–	–	66	–
CC(=O)Nc1c(O)nc(SCc2ccc(Br)cc2)[nH]c1=O	·	·	·	·	·	–
O=C(Nc1nc(-c2ccccn2)cs1)c1sc2ccccc2c1Cl	·	·	·	·	·	–
CCCCOc1ccc(C(=O)O)cc1	–	–	–	–	–	–
CC(C)C(c1nnnn1C1CCCC1)N1c2ccccc2CC1C (stereo not given)	–	–	–	–	74	–
Cc1ccc(S(=O)(=O)Nc2cccc3ncccc23)s1	–	–	–	–	100	–
CCC1CCCCN1c1nc2c(c(=O)n(C)c(=O)n2C)n1CCSc1nc2ccccc2o1 (stereo not given)	-0.71	·	–	–	–	–
CCCc1cc(C(=O)Nc2cccc(Cl)c2)no1	–	–	–	–	98	–
O=[N+]([O-])c1ccc(Cl)cc1NCCOc1ccccc1	·	·	·	·	·	–
C=CCNc1ncnc2c1[nH]c1ccc(Cl)cc12	·	73	·	·	·	·
Cc1cc(Cl)ccc1OC(C)C(=O)Nc1ccccc1N1CCOCC1 (stereo not given)	–	–	–	–	66	–
CCOc1ccc(-c2[nH]ncc2Oc2ccccc2OC)c(O)c1	–	–	–	–	94	–
COCCN1CSC(=S)N(Cc2ccco2)C1	–	62	–	–	–	–
C=COC(=O)CSc1nc(-c2cccs2)ccc1C#N	2.9	–	–	–	–	·
Cc1ccc(S(=O)(=O)NC2=NCN(Cc3ccccc3)CN2)cc1	–	–	–	–	–	–
O=C(CN1CCN(c2nc(-c3ccc(F)cc3)cs2)CC1)NCc1ccc2c(c1)OCO2	–	–	–	–	80	–
O=C(c1cc2ccccc2o1)N1CCN(c2ccc(Cl)cc2[N+](=O)[O-])CC1	·	·	·	·	·	–

Source: PubChem (several laboratories)
